ChEMBL document CHEMBL1140488, “Influence of 6 or 8-substitution on the antiviral activity of 3-phenethylthiomethylimidazo[1,2-a]pyridine against human cytomegalovirus (HCMV) and varicella-zoster virus (VZV)” (Bioorg Med Chem, 2007)
≈ marks a conversion by molar mass, not a printed value.

Tests used:
[1] = system: Human betaherpesvirus 5; experiment: Antiviral activity against HCMV AD169 in HEL cells assessed as reduction of virus plaque formation after 5 days; type: functional, organism-based; details: Human betaherpesvirus 5, AD169, HEL, 120 h
Summary of the method: (§1)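 Confluent human embryonic lung (HEL) cell monolayers in microtiter plates were inoculated with 100 PFU of HCMV (AD169 or Davis) and left 2 h for adsorption. Residual virus was then removed and compound was added at varying concentrations. Viral cytopathicity was read once it reached completion in untreated infected controls. EC50 is the concentration inhibiting cytopathicity by 50%.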

[2] = Cytotoxicity against HEL cells assessed as alteration in cell morphology after 3 days; type: cell-based; details: human
Summary of the method: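 HEL cell cultures exposed to compound were inspected by microscope for altered morphology. MCC is the minimum concentration causing a microscopically detectable alteration of cell morphology.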

[3] = Cytotoxicity against HEL cells assessed as reduction of cell growth after 3 days; type: cell-based; details: human
Summary of the method: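 HEL cell suspensions were added to wells holding serial concentrations of compound and incubated 3 days at 37 °C in humidified CO2. Viable cells were then counted with a Coulter Counter. CC50 is the concentration reducing viable cell number by 50%.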

[4] = system: Human betaherpesvirus 5; experiment: Antiviral activity against HCMV Davis in HEL cells assessed as reduction of virus plaque formation after 5 days; type: functional, organism-based; details: Human betaherpesvirus 5, Davis, 120 h
Summary of the method: as §1, with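 “controls.” for “controls. EC50 is the concentration inhibiting cytopathicity by 50%.”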

[5] = system: Human alphaherpesvirus 3; experiment: Antiviral activity against TK+ VZV OKA in HEL cells assessed as reduction of virus plaque formation; type: functional, organism-based; details: Human alphaherpesvirus 3, OKA
[6] = system: Human alphaherpesvirus 3; experiment: Antiviral activity against TK- VZV 07/1 in HEL cells assessed as reduction of virus plaque formation; type: functional, organism-based; details: Human alphaherpesvirus 3, 07/1, HEL

## Cc1cc(Br)cn2c(CSCCc3ccccc3)cnc12
[1]
  EC50: 0.32 µg/mL (≈ 0.886 µM)
[2]
  MCC at 72 h: ≥ 2 µg/mL
[3]
  CC50 at 72 h: 28 µg/mL (≈ 77.5 µM)
[4]
  EC50: 0.13 µg/mL (≈ 0.36 µM)
[5]
  EC50: 0.48 µg/mL (≈ 1.33 µM)
[6]
  EC50: 1.1 µg/mL (≈ 3.04 µM)

## Cc1cc(-c2ccccc2)cn2c(CSCCc3ccccc3)cnc12
[1]
  EC50: 2 µg/mL (≈ 5.58 µM)
[2]
  MCC at 72 h: 20 µg/mL
[3]
  CC50 at 72 h: 31 µg/mL (≈ 86.5 µM)
[4]
  EC50: 2.2 µg/mL (≈ 6.14 µM)
[5]
  EC50: 3.6 µg/mL (≈ 10 µM)
[6]
  EC50: > 4 µg/mL

## Cc1cc(-c2ccsc2)c2ncc(CSCCc3ccccc3)n2c1
[1]
  EC50: 2.5 µg/mL (≈ 6.86 µM)
[2]
  MCC at 72 h: 100 µg/mL
[3]
  CC50 at 72 h: > 50 µg/mL
[4]
  EC50: 2.5 µg/mL (≈ 6.86 µM)
[5]
  EC50: 8.9 µg/mL (≈ 24.4 µM)
[6]
  EC50: 8.6 µg/mL (≈ 23.6 µM)

## Cc1cc(I)c2ncc(CSCCc3ccccc3)n2c1
[1]
  EC50: > 0.8 µg/mL
[2]
  MCC at 72 h: ≥ 4 µg/mL
[3]
  CC50 at 72 h: > 50 µg/mL
[4]
  EC50: 1.8 µg/mL (≈ 4.41 µM)
[5]
  EC50: 2.6 µg/mL (≈ 6.37 µM)
[6]
  EC50: 2.6 µg/mL (≈ 6.37 µM)

## COc1ccc(-c2cc(C)cn3c(CSCCc4ccccc4)cnc23)cc1
[1]
  EC50: 2.2 µg/mL (≈ 5.66 µM)
[2]
  MCC at 72 h: 20 µg/mL
[3]
  CC50 at 72 h: 19.6 µg/mL (≈ 50.4 µM)
[4]
  EC50: 2.2 µg/mL (≈ 5.66 µM)
[5]
  EC50: 2 µg/mL (≈ 5.15 µM)
[6]
  EC50: 3.1 µg/mL (≈ 7.98 µM)

## Cc1cc(-c2cccc(C#N)c2)cn2c(CSCCc3ccccc3)cnc12
[1]
  EC50: 2.2 µg/mL (≈ 5.74 µM)
[2]
  MCC at 72 h: > 100 µg/mL
[3]
  CC50 at 72 h: > 50 µg/mL
[4]
  EC50: 2.5 µg/mL (≈ 6.52 µM)
[5]
  EC50: > 100 µg/mL
[6]
  EC50: 81 µg/mL (≈ 211 µM)

## Cc1cc(I)cn2c(CSCCc3ccccc3)cnc12
[1]
  EC50: > 0.16 µg/mL
[2]
  MCC at 72 h: ≥ 0.8 µg/mL
[3]
  CC50 at 72 h: > 50 µg/mL
[4]
  EC50: 0.12 µg/mL (≈ 0.294 µM)
[5]
  EC50: 0.68 µg/mL (≈ 1.67 µM)
[6]
  EC50: 0.43 µg/mL (≈ 1.05 µM)

## Cc1cc(-c2cccc(O)c2)c2ncc(CSCCc3ccccc3)n2c1
[1]
  EC50: > 4 µg/mL
[2]
  MCC at 72 h: 20 µg/mL
[3]
  CC50 at 72 h: 11.4 µg/mL (≈ 30.4 µM)
[4]
  EC50: > 4 µg/mL
[5]
  EC50: 1.6 µg/mL (≈ 4.27 µM)
[6]
  EC50: 2.9 µg/mL (≈ 7.74 µM)

## Cc1cc(-c2ccc(O)cc2)c2ncc(CSCCc3ccccc3)n2c1
[1]
  EC50: 2.2 µg/mL (≈ 5.87 µM)
[2]
  MCC at 72 h: 20 µg/mL
[3]
  CC50 at 72 h: 13.7 µg/mL (≈ 36.6 µM)
[4]
  EC50: 2.2 µg/mL (≈ 5.87 µM)
[5]
  EC50: 1.7 µg/mL (≈ 4.54 µM)
[6]
  EC50: 2.7 µg/mL (≈ 7.21 µM)

## COc1ccc(-c2cc(C)c3ncc(CSCCc4ccccc4)n3c2)cc1
[1]
  EC50: 3.1 µg/mL (≈ 7.98 µM)
[2]
  MCC at 72 h: 20 µg/mL
[3]
  CC50 at 72 h: 25.8 µg/mL (≈ 66.4 µM)
[4]
  EC50: 2.2 µg/mL (≈ 5.66 µM)
[5]
  EC50: 2.4 µg/mL (≈ 6.18 µM)
[6]
  EC50: > 4 µg/mL

## Nc1nc2c(ncn2COCCO)c(=O)[nH]1 [ACYCLOVIR]
[2]
  MCC at 72 h: > 400 µg/mL
[3]
  CC50 at 72 h: > 200 µg/mL

## O=c1[nH]c(=O)n([C@H]2C[C@H](O)[C@@H](CO)O2)cc1/C=C/Br [BRIVUDINE]
[2]
  MCC at 72 h: > 400 µg/mL
[5]
  EC50: 0.0038 µg/mL (≈ 0.0114 µM)
[6]
  EC50: 362 µg/mL (≈ 1090 µM)

## Nc1ccn(C[C@@H](CO)OCP(=O)(O)O)c(=O)n1.O.O [CIDOFOVIR]
[1]
  EC50: 0.1 µg/mL
[2]
  MCC at 72 h: ≥ 100 µg/mL
[3]
  CC50 at 72 h: 47 µg/mL
[4]
  EC50: 0.12 µg/mL

## Nc1nc2c(ncn2COC(CO)CO)c(=O)[nH]1 [GANCICLOVIR]
[1]
  EC50: 0.51 µg/mL (≈ 2 µM)
[2]
  MCC at 72 h: 100 µg/mL
[3]
  CC50 at 72 h: 146 µg/mL (≈ 572 µM)
